Published values collected from several papers.
Lines come from different studies, so protocols differ.
Cell line: MCF7
Read-out: cell growth or viability

| Compound | assay | conditions | endpoint | result |
| --- | --- | --- | --- | --- |
| COc1ccc(C(=O)/C=C/c2ccc3c(c2)OC(F)(F)O3)cc1S(N)(=O)=O | SRB | 10 µM | inhibition | 7% |
| CCOc1cc(-c2nc3ccccc3[nH]2)ccc1O | MTT | 48 h | IC50 | 59.2 µM |
| COc1cc(C(CC(C)=O)NCCc2ccc(O)c(O)c2)ccc1O (stereo not shown) | MTT | – | TGI | 46.2 µM |
| CCCCCCCC(=O)NCC(=O)OC | MTT | 10 µM, 48 h | inhibition | 45% |
| CCOCCOCCOCCNC(=S)NCCCC[C@H](NS(C)(=O)=O)C(=O)N[C@@H](C)C(=O)N[C@@H](CCCNC(=N)N)C(N)=O | MTT | 72 h | EC50 | > 100 µM |
| COc1ccc(C(=O)/C=C/c2ccccc2Cl)cc1S(N)(=O)=O | SRB | 10 µM | inhibition | 4% |
| COc1cc(CNC(=O)CCCC/C=C/C(C)C)ccc1O | SRB | 10 µM | inhibition | 24% |
| COc1cc(C(CC(=O)c2ccc(C)cc2)NCCc2ccc(O)c(O)c2)ccc1O (stereo not shown) | MTT | – | TGI | 10.1 µM |
| Cc1ccc2nc(-c3ccc(Cl)cc3)n(Cc3ccccc3Cl)c2c1 | MTT | – | IC50 | 59.8 µM |
| COc1cccc2c1C(=O)c1c(O)c3c(c(O)c1C2=O)C[C@@](O)(C(=O)CO)C[C@@H]3O[C@H]1C[C@H](N)[C@H](O)[C@H](C)O1 | MTT | 48 h | IC50 | 0.964 µg/mL |
| COc1ccccc1/C=C/C(=O)c1ccc(OC)c(S(N)(=O)=O)c1 | SRB | 10 µM | inhibition | 92% |
| C=CCn1c(-c2ccc([N+](=O)[O-])cc2)nc2ccccc21 | MTT | – | IC50 | 34.1 µM |
| COc1ccc(C(=O)/C=C/c2ccccc2Br)cc1S(N)(=O)=O | SRB | 10 µM | inhibition | 171% |
| C[C@]12CC[C@@H]3c4ccc(O)cc4CC[C@H]3[C@@H]1CC[C@@H]2O | ATP luminescence | 72 h | EC50 | 22.5 µM |
| C=CCn1c(-c2ccc(OC)c(OC)c2)nc2ccccc21 | MTT | – | IC50 | 37 µM |
| COc1ccc(C(=O)/C=C/c2cccnc2)cc1S(N)(=O)=O | SRB | 10 µM | inhibition | 93% |
| Clc1ccc(-c2nc3ccccc3n2Cc2ccccc2)cc1Cl | MTT | – | IC50 | 62.4 µM |
| CCCCCCCCCCCCNC(=O)NCCCC[C@H](NS(C)(=O)=O)C(=O)N[C@H](C)C(=O)N[C@@H](CCCNC(=N)N)C(N)=O | MTT | 72 h | EC50 | 69.2 to 78.9 µM |
| Clc1ccc(-c2nc3ccccc3[nH]2)c(Cl)c1 | MTT | 48 h | IC50 | 55.8 µM |
| CCCCCCCCCCCCNC(=S)NCCCC[C@H](NC(=O)OCc1ccccc1)C(=O)N[C@@H](C)C(=O)N[C@@H](CCCNC(=N)N)C(N)=O | MTT | 72 h | EC50 | 64.7 to 76.6 µM |
| CCOc1cc(-c2nc3ccc(C)cc3[nH]2)ccc1O | MTT | 48 h | IC50 | 54.9 µM |
| CC/C(=C(\c1ccccc1)c1ccc(OCCN(C)C)cc1)c1ccccc1 | ATP luminescence | 72 h | EC90 | 32.2 µM |
| COc1ccc(C(=O)/C=C/c2cccc3ccccc23)cc1S(N)(=O)=O | SRB | 10 µM | inhibition | 160% |
| COc1cc(C(CC(=O)c2ccc([N+](=O)[O-])cc2)NCCc2ccc(O)c(O)c2)ccc1O (stereo not shown) | MTT | – | TGI | 0.29 µM |
| Clc1ccc(-c2nc3ccccc3n2Cc2ccccc2)cc1 | MTT | – | IC50 | 40.2 µM |
| COc1ccc(C(=O)/C=C/c2cccc(Cl)c2Cl)cc1S(N)(=O)=O | SRB | 10 µM | inhibition | 140% |
| COc1cc(C(CC(=O)c2ccc(C(C)(C)C)cc2)NCCc2ccc(O)c(O)c2)ccc1O (stereo not shown) | MTT | – | TGI | 4.24 µM |
| COc1ccc(Cc2nc(/N=C3\NC(=O)N(C)C3=O)n(C)c2Cc2ccc(O)cc2)cc1 | – | – | EC50 | 5.9 µM |
